Data: ChEMBL document CHEMBL4699465, “Isolation of Isotrichophycin C and Trichophycins G-I from a Collection of Trichodesmium thiebautii” (J Nat Prod, 2020)

Each compound was assayed on N2a (assay: Cytotoxicity against mouse Neuro-2a cells assessed as reduction in cell viability incubated for 72 hrs by MTT assay).
Format: functional, cell-based
Method in brief: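 Murine neuroblastoma neuro-2A cells were tested over a range of concentrations, with four technical replicates per concentration. Each assay was run in triplicate. Doxorubicin served as the positive control. EC50 was taken from concentration–viability curves.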

Row | SMILES | EC50 [µM]
1 | C#CCCCCC/C(=C/Cl)CC[C@H](O)/C=C(\C)[C@H](O)CC=C | > 50
2 | COC1=CC(=O)O[C@@H]([C@H](C)C[C@H](C)CC(C)=O)C1 | > 100
3 | C#CCCC/C(=C/Cl)C[C@H](O)CC[C@@H](C)C[C@@H](C)[C@H](O)CCCC[C@@H](C)[C@H](O)CC=C | 12
4 | C[C@H](CC[C@@H](O)C/C(=C/Cl)CCCC#CBr)C[C@@H](C)[C@@H](O)C/C=C/Cl | > 100
5 | C=CC[C@@H](OC(C)=O)[C@H](C)CCCC[C@@H](OC(C)=O)[C@H](C)C[C@H](C)CC[C@H](C/C(=C\Cl)Cc1ccccc1)OC(C)=O | > 100
6 | C[C@H](CC[C@@H](O)C/C(=C/Cl)Cc1ccccc1)C[C@@H](C)[C@@H](O)C/C=C/Cl | 24
7 | C[C@H](CC[C@@H](O)C/C(=C\Cl)Cc1ccccc1)C[C@@H](C)[C@@H](O)C/C=C/Cl | 13
8 | CCC(=O)N(C)CCC/C(=C\Cl)C/C=C(\C)C[C@@H](C)C[C@@H](C)[C@H]1CC(OC)=CC(=O)O1 | 14
9 | C#CCCC/C(=C\Cl)C[C@H](O)CC[C@@H](C)C[C@@H](C)[C@@H](O)C/C=C/Cl | 40
10 | C=CC[C@@H](O)[C@H](C)CCCC[C@@H](O)[C@H](C)C[C@H](C)CC[C@@H](O)C/C(=C\Cl)Cc1ccccc1 | 6.5
11 | C=CC[C@H](O)[C@H](C)C[C@H](C)CC[C@@H](O)C/C(=C\Cl)Cc1ccccc1 | 8.4
12 | COC1=CC(=O)O[C@@H]([C@H](C)C[C@H](C)CC[C@@H](O)C/C(=C/Cl)Cc2ccccc2)C1 | 15
13 | CC(=O)O[C@H](CC[C@@H](C)C[C@@H](C)[C@H](C/C=C/Cl)OC(C)=O)C/C(=C\Cl)Cc1ccccc1 | > 100
14 | C=CC[C@@H](O)/C(C)=C/[C@@H](O)CC/C(=C\Cl)Cc1ccccc1 | > 50
15 | COc1cccc2c1C(=O)c1c(O)c3c(c(O)c1C2=O)C[C@@](O)(C(=O)CO)C[C@@H]3O[C@H]1C[C@H](N)[C@H](O)[C@H](C)O1 [DOXORUBICIN] | 127
